Assay results from ChEMBL document CHEMBL1139822, “Cytotoxicity of the novel spin trapping compound 5-ethoxycarbonyl-3,5-dimethyl-pyrroline N-oxide (3,5-EDPO) and its derivatives” (Bioorg Med Chem Lett, 2007).

Experiments:
SW480 [1] = assay: Cytotoxicity against human SW480 cells at 50 mM after 24 hrs; format: functional
Method in brief: (§1)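 Human colon carcinoma SW480 cultures were exposed to spin traps at 10 to 100 mM for 24 h. Cytotoxicity was read as the dose-dependent loss in cell number. LDH released into the culture supernatant was also measured and expressed per cell as % of non-treated control. Apoptotic nuclei were stained to distinguish necrosis from apoptosis.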

Hepatocyte [2] = assay: Cytotoxicity in primary rat hepatocytes assessed as decrease in number of hepatocytes after 24 hrs; format: cell-based; parameters: scale not given: the % may be the effect or the level left
Hepatocyte [3] = assay: Cytotoxicity in primary rat hepatocytes assessed as increase in LDH release after 24 hrs; format: cell-based
SW480 [4] = assay: Cytotoxicity against human SW480 cells at 100 mM after 24 hrs; format: functional; method in brief: as §1

SMILES	Activity (SW480 [1]) [%]	Activity (Hepatocyte [2]) [%]	Activity (Hepatocyte [3])	Activity (SW480 [4]) [%]
CCOC(=O)C1(C)C(C)CC=[N+]1[O-] (stereo unspecified)	<25	60	Active	
CCCOC(=O)C1(C)CC(C)C=[N+]1[O-] (stereo unspecified)	<25			
CC1C=[N+]([O-])C(C)(C(=O)OC(C)C)C1 (stereo unspecified)	<25	60	Active	
CCOC(=O)C1(C)CC(C)C=[N+]1[O-] (stereo unspecified)	<25	60	Active	
CCCOC(=O)C1(C)C(C)CC=[N+]1[O-] (stereo unspecified)				95
